Test results as given in ChEMBL document CHEMBL2406929, “An optimized pyrimidinol multifunctional radical quencher” (ACS Med Chem Lett, 2013).
pEC50: −log10 of the molar value. Active and inactive are the calls of the source. No cut-off for these calls is given here.

What was measured:
[1] = Effect on total ATP level in human Friedreich's ataxia lymphocytes at 25 uM after 48 hrs by bioluminescence assay relative to control; assay type: functional
Summary of the method: (§1)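 Total cellular ATP measured in CoQ10-deficient and FRDA lymphocytes grown in glucose-free medium supplemented with galactose, so that cells rely on oxidative phosphorylation. Compounds tested at 5, 10 and 25 μM for 48 h, added from DMSO (final <0.5%). ATP expressed as % of untreated control.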

[2] = Effect on total ATP level in human Friedreich's ataxia lymphocytes at 10 uM after 48 hrs by bioluminescence assay relative to control; assay type: functional; summary of the method: as §1
[3] = Effect on total ATP level in human Friedreich's ataxia lymphocytes at 5 uM after 48 hrs by bioluminescence assay relative to control; assay type: functional; summary of the method: as §1
[4] = Effect on total ATP level in CoQ10-deficient human GM17932 cells at 25 uM after 48 hrs by bioluminescence assay relative to control; assay type: functional; summary of the method: as §1
[5] = Effect on total ATP level in CoQ10-deficient human GM17932 cells at 10 uM after 48 hrs by bioluminescence assay relative to control; assay type: functional; summary of the method: as §1
[6] = Effect on total ATP level in CoQ10-deficient human GM17932 cells at 5 uM after 48 hrs by bioluminescence assay relative to control; assay type: functional; summary of the method: as §1
[7] = species: Homo sapiens; assay: Cytoprotective activity against diethyl maleate-induced loss of mitochondrial membrane integrity in human Friedreich's ataxia lymphocytes at 500 nM incubated overnight prior to diethyl maleate-treatment measured after 140 mins by TMRM staining-based FACS flow cytometric analysis relative to control; assay type: functional
Summary of the method: (§2)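 Δψm in FRDA lymphocytes after diethyl maleate treatment. Cells stained with 250 nM TMRM and analyzed by flow cytometry on the FL2-H channel, 10,000 events per sample. Result is the % of cells with intact Δψm (top-right quadrant). FCCP uncoupler used as positive control. Final DMSO <0.5%. Means ± SEM of three independent experiments run in duplicate.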

[8] = species: Homo sapiens; assay: Cytoprotective activity against diethyl maleate-induced loss of mitochondrial membrane integrity in human Friedreich's ataxia lymphocytes at 250 nM incubated overnight prior to diethyl maleate-treatment measured after 140 mins by TMRM staining-based FACS flow cytometric analysis relative to control; assay type: functional; summary of the method: as §2
[9] = species: Homo sapiens; assay: Cytoprotective activity against diethyl maleate-induced loss of mitochondrial membrane integrity in human Friedreich's ataxia lymphocytes at 100 nM incubated overnight prior to diethyl maleate-treatment measured after 140 mins by TMRM staining-based FACS flow cytometric analysis relative to control; assay type: functional; summary of the method: as §2
[10] = species: Homo sapiens; assay: Antioxidant activity in human Friedreich's ataxia lymphocytes assessed as inhibition of diethyl maleate-induced lipid peroxidation at 100 to 500 nM incubated overnight prior to diethyl maleate-treatment measured after 120 mins by C11-BODIPY581/591 staining-based FACS flow cytometric analysis; assay type: functional
Summary of the method: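 Glutathione depletion by diethyl maleate in FRDA lymphocytes. Cells stained with C11-BODIPY581/591; oxidized green fluorescence read by FACS on the FL1-H channel. Lipid peroxidation taken as the increase in geometric mean fluorescence intensity relative to the untreated control, expressed as % scavenging activity. Compounds added from DMSO (final DMSO <0.5%). Mean ± SEM, n = 3.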

[11] = Cytoprotective activity against BSO-induced cell death in human Friedreich's ataxia fibroblasts preincubated for 12 hrs prior to BSO-treatment measured after 48 hrs by luminescence assay
[12] = species: Homo sapiens; assay: Reversal of 4-nitrobenzoate-induced reduction in mitochondrial ATP level in CoQ10-deficient human Friedreich's ataxia lymphocytes at 10 uM after 6 days by bioluminescence assay; assay type: functional
[13] = species: Homo sapiens; assay: Reversal of 4-nitrobenzoate-induced reduction in mitochondrial ATP level in CoQ10-deficient human Friedreich's ataxia lymphocytes at 5 uM after 6 days by bioluminescence assay; assay type: functional
[14] = species: Homo sapiens; assay: Decrease in mitochondrial ATP level in CoQ10-deficient human Friedreich's ataxia lymphocytes at 5 uM after 6 days by bioluminescence assay in presence of 4-nitrobenzoate; assay type: functional
[15] = species: Homo sapiens; assay: Decrease in mitochondrial ATP level in CoQ10-deficient human Friedreich's ataxia lymphocytes at 5 uM after 6 days by bioluminescence assay; assay type: functional
[16] = species: Homo sapiens; assay: Decrease in total ATP level in human Friedreich's ataxia lymphocytes after 48 hrs by bioluminescence assay; assay type: functional; summary of the method: as §1
[17] = species: Homo sapiens; assay: Decrease in total ATP level in CoQ10-deficient human GM17932 cells after 48 hrs by bioluminescence assay; assay type: functional; summary of the method: as §1

For `CCCCCCCCCCCCCCCCCCc1nc(N(C)C)nc(OC)c1O`, the Activity [1] was 102%, the Activity [2] was 102% and the Activity [3] was 101%. For the same compound, the Activity [4] was 96%, the Activity [5] was 98% and the Activity [6] was 98%. For the same compound, the Activity [7] was 73%, the Activity [8] was 55% and the Activity [9] was 39%. The inhibition [10] was “Active” and the pEC50 [11] was 6.58.
For `COc1nc(N(C)C)nc(CCCCCCCCCCO)c1O`, the Activity [12] was “inactive”, the Activity [1] was 46% and the Activity [2] was 66%. For the same compound, the Activity [3] was 80%, the Activity [13] was “Active” and the Activity [4] was 54%. For the same compound, the Activity [5] was 95%, the Activity [6] was 102% and the Activity [7] was 68%. The Activity [8] was 48%, the Activity [9] was 32% and the inhibition [10] was “Active”. For the same compound, the pEC50 [11] was 6.46.
In the case of `COC1=C(OC)C(=O)C(CCCCCCCCCCO)=C(C)C1=O` [IDEBENONE], the Activity [14] was “Active”, the Activity [15] was “Active” and the Activity [16] was “Dose-dependent effect”. The Activity [17] was “Dose-dependent effect”, the Activity [1] was 3% and the Activity [2] was 46%. For the same compound, the Activity [3] was 73%, the Activity [4] was 2% and the Activity [5] was 46%. It also gave an Activity [6] of 80%, an Activity [7] of 45% and an Activity [8] of 26%. The Activity [9] was 18% and the pEC50 [11] was 6.26.
Compound `COc1nc(N(C)C)nc(CCCCCCCCCCOCC23CC4CC(CC(C4)C2)C3)c1O` has an Activity [1] of 72%, an Activity [2] of 103% and an Activity [3] of 107%. The Activity [4] was 64%, the Activity [5] was 97% and the Activity [6] was 105%. It also gave an Activity [7] of 90%, an Activity [8] of 82% and an Activity [9] of 63%. The inhibition [10] was “Active” and the pEC50 [11] was 7.49.
Work on `CCCCCCCCCCc1nc(N(C)C)nc(OC)c1O` yielded an Activity [1] of 58%, an Activity [2] of 87% and an Activity [3] of 94%. It also gave an Activity [4] of 58%, an Activity [5] of 83% and an Activity [6] of 96%. For the same compound, the Activity [7] was 88%, the Activity [8] was 80% and the Activity [9] was 68%. The pEC50 [11] was 7.17.
With `CCCCCCCCCCC1=C(C)C(=O)C(OC)=C(OC)C1=O` [DECYLUBIQUINONE] the Activity [16] was “Dose-dependent effect”, the Activity [17] was “Dose-dependent effect” and the Activity [1] was 63%. It also gave an Activity [2] of 76%, an Activity [3] of 93% and an Activity [4] of 63%. It also gave an Activity [5] of 99%, an Activity [6] of 100% and an Activity [7] of 90%. The Activity [8] was 82%, the Activity [9] was 60% and the pEC50 [11] was 7.25.
For `CCCCCCCCCCCCCCc1nc(N(C)C)nc(OC)c1O`, the Activity [1] was 55%, the Activity [2] was 97% and the Activity [3] was 109%. For the same compound, the Activity [4] was 65%, the Activity [5] was 97% and the Activity [6] was 105%. It also gave an Activity [7] of 92%, an Activity [8] of 88% and an Activity [9] of 77%. For the same compound, the inhibition [10] was “Active” and the pEC50 [11] was 7.66.
With `CCCCCCCCCCCCCCCCc1nc(N(C)C)nc(OC)c1OC(C)=O` the Activity [1] was 92%, the Activity [2] was 101% and the Activity [3] was 109%. For the same compound, the Activity [4] was 96%, the Activity [5] was 109% and the Activity [6] was 116%.
`Cc1nc(N(C)C)nc(CCCCCCCCCCO)c1O` showed an Activity [1] of 28%, an Activity [2] of 46% and an Activity [3] of 77%. For the same compound, the Activity [4] was 46%, the Activity [5] was 86% and the Activity [6] was 99%. For the same compound, the Activity [7] was 56%, the Activity [8] was 37% and the Activity [9] was 25%. The pEC50 [11] was 6.34.
For `CCCCCCCCCCCCCCCCc1nc(N(C)C)nc(OC)c1O`, the Activity [1] was 80%, the Activity [2] was 96% and the Activity [3] was 108%. The Activity [13] was “Active”, the Activity [4] was 90% and the Activity [5] was 106%. It also gave an Activity [6] of 118%, an Activity [7] of 92% and an Activity [8] of 90%. For the same compound, the Activity [9] was 81%, the inhibition [10] was “Active” and the pEC50 [11] was 7.60.
